In ChEMBL document CHEMBL3808291, “Bifunctional Peptide-Based Opioid Agonist-Nociceptin Antagonist Ligands for Dual Treatment of Acute and Neuropathic Pain” (J Med Chem, 2016):
Active and inactive are the calls of the source. Numbered stars: 1 amine (or outer) side, 2 acyl side, 3 side chain; on linkers, the order of the positions; unused ones are H or OH. Square brackets hold non-standard residues; d marks the D form. Peptide text beside a SMILES is read from it. X1 = O=C1[C@@H](N[*:1])Cc2ccccc2CN1CCC(=O)[*:2]; Phe(4-F) = N[C@@H](Cc1ccc(F)cc1)C(=O)O; Dmt = Cc1cc(O)cc(C)c1C[C@H](N)C(=O)O

What was measured:
Mus musculus [1] = test: Antiallodynic activity in albino Swiss CD1 IGS mouse model of streptozocin-induced type1 diabetic neuropathic pain assessed as increase in mechanical threshold for paw withdrawal at 0.007 nmol, it administered on day 10 after STZ injection measured at 30 mins post dose by Von Frey test; assay type: functional, organism-based
Outline: (§1)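 Male Albino Swiss CD-1 mice made diabetic by single ip streptozocin 200 mg/kg; glucose >300 mg/dL required; tested day 10. Compound in water for injection, 5 µL intrathecal at L5–L6; von Frey or cold plate (2 °C, 30 s cutoff) at 30, 90, 180 min; 6–8 mice per group.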

Mus musculus [2] = test: Antiallodynic activity in albino Swiss CD1 IGS mouse model of streptozocin-induced type1 diabetic neuropathic pain assessed as increase in mechanical threshold for paw withdrawal at 0.007 nmol, it administered on day 10 after STZ injection measured at 180 mins post dose by Von Frey test; assay type: functional, organism-based; outline: as §1
Nociceptin receptor [3] = target: T1, Nociceptin receptor (Homo sapiens, UniProt P41146); test: Agonist activity at human nociceptin receptor expressed in HEK293 cells assessed as inhibition of forskolin-stimulated cAMP production up to 10 uM preincubated for 15 mins followed by forskolin addition measured for 90 mins by luciferase reporter gene assay; assay type: functional, cell-based
Outline: (§2)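 HEK293 cells stably expressing human NOP and GloSensor, in Hepes buffer pH 7.4 with 1 mM d-luciferin, pre-equilibrated 2 h at 25 °C. Compound at various concentrations added 15 min before forskolin (0.5 µM final); luminescence read kinetically for 90 min at 25 °C with 0.5 mM IBMX. At least two experiments in duplicate.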

Mus musculus [4] = test: Neurotoxicity in intrathecally dosed albino Swiss CD1 IGS mouse assessed as motor impairment measured after 15 to 120 mins post dose by rotarod test; assay type: toxicity, organism-based; settings: in vivo, icv_or_intrathecal
Outline: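 Intrathecal dosing (water for injection, 5 µL) to male CD-1 mice. After three training sessions, mice placed on accelerating rod (2 to 40 rpm over 300 s cutoff); tested 15 and 120 min after injection.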

Nociceptin receptor [5] = target: T1, Nociceptin receptor; test: Antagonist activity at human nociceptin receptor expressed in HEK293 cells assessed as inhibition of OFQ/nociceptin-induced suppression of cAMP accumulation up to 20 uM preincubated for 15 mins followed by OFQ/nociceptin addition by luciferase reporter gene assay; assay type: functional, cell-based
Mus musculus [6] = test: Antihyperalgesic activity in albino Swiss CD1 IGS mouse model of streptozocin-induced type1 diabetic neuropathic pain assessed as increase in paw withdrawal latency at 0.007 nmol, it administered on day 10 after STZ injection measured at 180 mins post dose by […]; assay type: functional, organism-based; outline: as §1
Nociceptin receptor [7] = target: T1, Nociceptin receptor; test: Partial agonist activity at human nociceptin receptor expressed in HEK293 cells assessed as inhibition of forskolin-stimulated cAMP production preincubated for 15 mins followed by forskolin addition measured for 90 mins by luciferase reporter gene assay relative to nociceptin; assay type: functional, cell-based; outline: as §2
Mus musculus [8] = test: Antiallodynic activity in albino Swiss CD1 IGS mouse model of streptozocin-induced type1 diabetic neuropathic pain assessed as increase in mechanical threshold for paw withdrawal at 0.008 nmol, it administered on day 10 after STZ injection measured at 180 mins post dose by Von Frey test; assay type: functional, organism-based; outline: as §1
Mus musculus [9] = test: Antiallodynic activity in albino Swiss CD1 IGS mouse model of streptozocin-induced type1 diabetic neuropathic pain assessed as increase in mechanical threshold for paw withdrawal at 0.008 nmol, it administered on day 10 after STZ injection measured at 30 mins post dose by Von Frey test; assay type: functional, organism-based; outline: as §1
Mus musculus [10] = test: Antihyperalgesic activity in albino Swiss CD1 IGS mouse model of streptozocin-induced type1 diabetic neuropathic pain assessed as increase in paw withdrawal latency at 0.008 nmol, it administered on day 10 after STZ injection measured at 180 mins post dose by […]; assay type: functional, organism-based; outline: as §1
Nociceptin receptor [11] = target: T1, Nociceptin receptor; test: Agonist activity at human nociceptin receptor expressed in CHO cell membrane incubated for 60 mins by [35S]GTPgammaS binding assay relative to control; assay type: functional, cell membranes
Nociceptin receptor [12] = target: T1, Nociceptin receptor; test: Displacement of [3H]OFQ/nociceptin from human nociceptin receptor expressed in HEK293 cell membrane incubated for 1 hr by TopCount scintillation counting method; assay type: cell membranes
Mus musculus [13] = test: Antihyperalgesic activity in albino Swiss CD1 IGS mouse model of streptozocin-induced type1 diabetic neuropathic pain assessed as increase in paw withdrawal latency at 0.005 nmol, it administered on day 10 after STZ injection measured at 180 mins post dose by […]; assay type: functional, organism-based
Outline: (§3)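 Male CD-1 mice (30–35 g). CCI: sciatic constriction injury, tested on days 7–16 after surgery. STZ diabetes: single ip streptozocin 200 mg/kg; mice with glucose >300 mg/dL included, tested on day 10. Drug in water for injection, given it (5 µL, L5–L6 lumbar puncture) to conscious mice. von Frey (cutoff 6 g) or cold plate (2 °C, 30 s cutoff, paw lift) at 30, 90, 180 min; 6–8 mice/group.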

Mus musculus [14] = test: Antiallodynic activity in intrathecally dosed albino Swiss CD1 IGS mouse model of chronic constriction injury-induced neuropathic pain assessed as increase in mechanical threshold for paw withdrawal administered on day 7 to 16 after CCI surgery measured 30 mins post dose by Von Frey test; assay type: functional
Outline: (§4)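 Male Albino Swiss CD-1 mice (30–35 g), sciatic chronic constriction injury under chloral hydrate; tested days 7–16 post-surgery. Compound in water for injection, 5 µL intrathecal by lumbar puncture L5–L6 in awake mice.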

Mus musculus [15] = test: Antihyperalgesic activity in intrathecally dosed albino Swiss CD1 IGS mouse model of chronic constriction injury-induced neuropathic pain assessed as increase in paw withdrawal latency administered on day 7 to 16 after CCI surgery measured 30 mins post dose by cold plate test; assay type: functional; outline: as §4
Mus musculus [16] = test: Antiallodynic activity in albino Swiss CD1 IGS mouse model of streptozocin-induced type1 diabetic neuropathic pain assessed as increase in mechanical threshold for paw withdrawal at 0.005 nmol, it administered on day 10 after STZ injection measured at 30 mins post dose by Von Frey test; assay type: functional, organism-based; outline: as §3
Mus musculus [17] = test: Antiallodynic activity in albino Swiss CD1 IGS mouse model of streptozocin-induced type1 diabetic neuropathic pain assessed as increase in mechanical threshold for paw withdrawal at 0.005 nmol, it administered on day 10 after STZ injection measured at 180 mins post dose by Von Frey test; assay type: functional, organism-based; outline: as §3
Mus musculus [18] = species on record: Mus musculus; test: Neurotoxicity in albino Swiss CD1 IGS mouse assessed as motor impairment at 0.5 nmol, it measured after 15 to 120 mins post dose by rotarod test; assay type: toxicity, organism-based; settings: in vivo, icv_or_intrathecal
Outline: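 CD-1 mice given intrathecal compound (5 µL, L5–L6), tested at 15 and 120 min on accelerating rotarod, 2 to 40 rpm over 300 s cutoff, after three training sessions.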

Mus musculus [19] = test: Antinociceptive activity in iv dosed C57BL6 mouse model of acute pain assessed as increase in withdrawal latency from radiant heat source measured after 5 to 120 mins by tail flick assay; assay type: functional, organism-based
Outline: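 Male C57BL6 mice (20–25 g), restrained; compound or saline control injected intravenously into tail vein. Radiant heat light beam applied to ventral tail; latency to withdrawal or tail shake recorded at baseline and 5, 15, 30, 60, 120 min post-injection. Latencies normalized as %MPE (mean ± SEM); groups of 8–10 mice.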

Mus musculus [20] = test: Antihyperalgesic activity in albino Swiss CD1 IGS mouse model of chronic constriction injury-induced neuropathic pain assessed as increase in paw withdrawal latency at >10 ug, it administered on day 7 to 16 after CCI surgery measured 30 mins post dose by cold plate test relative to control; assay type: functional
Mus musculus [21] = test: Antinociceptive activity in C57BL6 mouse model of acute pain assessed as increase in withdrawal latency from radiant heat source at 390 nmol/kg, iv measured after 15 to 30 mins by tail flick assay; assay type: functional, organism-based
Outline: (§5)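 Male C57BL6 mice (20–25 g); compound or saline given iv into tail vein (po also tested). Radiant heat on ventral tail, latency to withdrawal/shaking recorded at baseline and 5, 15, 30, 60, 120 min (later points also reported); normalized as %MPE; 8–10 mice per group.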

Mus musculus [22] = test: Antiallodynic activity in albino Swiss CD1 IGS mouse model of chronic constriction injury-induced neuropathic pain assessed as increase in mechanical threshold for paw withdrawal at 10 ug, it administered on day 7 to 16 after CCI surgery measured 30 mins post dose by Von Frey test relative to control; assay type: functional
Mus musculus [23] = test: Antinociceptive activity in C57BL6 mouse model of acute pain assessed as increase in withdrawal latency from radiant heat source at 10 ug, iv measured after 5 to 120 mins by tail flick assay relative to control; assay type: functional
Mus musculus [24] = test: Antihyperalgesic activity in albino Swiss CD1 IGS mouse model of chronic constriction injury-induced neuropathic pain assessed as increase in paw withdrawal latency at 10 ug, it administered on day 7 to 16 after CCI surgery measured 30 mins post dose by cold plate test relative to control; assay type: functional
Mus musculus [25] = test: Antiallodynic activity in albino Swiss CD1 IGS mouse model of chronic constriction injury-induced neuropathic pain assessed as increase in mechanical threshold for paw withdrawal at >10 ug, it administered on day 7 to 16 after CCI surgery measured 30 mins post dose by Von Frey test relative to control; assay type: functional
Mus musculus [26] = test: Antinociceptive activity in C57BL6 mouse model of acute pain assessed as increase in withdrawal latency from radiant heat source at >10 ug, iv measured after 5 to 120 mins by tail flick assay relative to control; assay type: functional
Mus musculus [27] = test: Antinociceptive activity in C57BL6 mouse model of acute pain assessed as increase in withdrawal latency from radiant heat source at 390 nmol/kg, iv measured after 60 mins by tail flick assay; assay type: functional, organism-based; outline: as §5

T1 sequence (P41146 whole entry): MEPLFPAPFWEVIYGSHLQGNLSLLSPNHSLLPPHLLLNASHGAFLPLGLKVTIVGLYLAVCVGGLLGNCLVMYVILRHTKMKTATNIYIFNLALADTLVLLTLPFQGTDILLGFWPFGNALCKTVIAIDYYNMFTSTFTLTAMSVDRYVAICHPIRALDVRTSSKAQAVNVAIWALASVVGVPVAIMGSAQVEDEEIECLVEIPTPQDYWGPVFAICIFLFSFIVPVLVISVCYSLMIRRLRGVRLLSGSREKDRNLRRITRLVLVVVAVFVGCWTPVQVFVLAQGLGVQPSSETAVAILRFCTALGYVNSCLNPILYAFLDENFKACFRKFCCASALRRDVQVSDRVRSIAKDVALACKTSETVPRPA

CC[C@H](C)[C@H](NC(=O)[C@H](CCCNC(=N)N)NC(=O)[C@H](Cc1ccc(O)cc1)NC(=O)[C@H](Cc1ccc(O)cc1)NC(=O)[C@@H](N)CCCNC(=N)N)C(=O)N[C@@H](CCCCN)C(N)=O
Activity (Mus musculus [1]): Active | Activity (Mus musculus [2]): inactive | Activity (Nociceptin receptor [3]): inactive | Activity (Mus musculus [4]): Non-toxic | inhibition (Nociceptin receptor [5]): inactive | Activity (Mus musculus [6]): inactive

CC[C@H](C)[C@@H](NC(=O)[C@H](CCCNC(=N)N)NC(=O)[C@H](Cc1ccc(O)cc1)NC(=O)[C@H](Cc1ccc(O)cc1)NC(=O)[C@H](CCCNC(=N)N)NC(C)=O)C(=O)N[C@@H](CCCCN)C(N)=O
inhibition (Nociceptin receptor [7]): 70% | Activity (Mus musculus [8]): inactive | Activity (Mus musculus [9]): Active | Activity (Mus musculus [10]): inactive | inhibition (Nociceptin receptor [5]): inactive

CC(=O)N[C@@H](CCCNC(=N)N)C(=O)N[C@@H](Cc1ccc(O)cc1)C(=O)N[C@@H](Cc1ccc(F)cc1)C(=O)N[C@@H](CCCNC(=N)N)C(=O)N[C@@H](Cc1c[nH]c2ccccc12)C(=O)N[C@@H](CCCNC(=N)N)C(N)=O (Ac-RY[Phe(4-F)]RWR-NH2)
Activity (Nociceptin receptor [11]): 70%

Cc1cc(O)cc(C)c1C[C@H](N)C(=O)N[C@H](CCCNC(=N)N)C(=O)N[C@H]1Cc2ccccc2CN(CCC(=O)N[C@@H](CCCNC(=N)N)C(=O)N[C@@H](Cc2ccc(O)cc2)C(=O)N[C@@H](Cc2ccc(O)cc2)C(=O)N[C@@H](CCCNC(=N)N)C(=O)N[C@@H](Cc2c[nH]c3ccccc23)C(=O)N[C@@H](CCCNC(=N)N)C(N)=O)C1=O (H-[Dmt][dR][X1]RYYRWR-NH2)
Ki (Nociceptin receptor [12]): 47 nM | Activity (Mus musculus [13]): inactive | ED50 (Mus musculus [14]): 0.0009 nmol | ED50 (Mus musculus [15]): 0.002 nmol | Activity (Mus musculus [16]): Active | Activity (Mus musculus [4]): Non-toxic | Activity (Mus musculus [17]): inactive

Cc1cc(O)cc(C)c1C[C@H](NC(=O)[C@H](Cc1ccc(O)cc1)NC(=O)[C@H](CCCNC(=N)N)NC(=O)CCN1Cc2ccccc2C[C@H](NC(=O)[C@@H](CCCNC(=N)N)NC(=O)[C@@H](N)Cc2c(C)cc(O)cc2C)C1=O)C(=O)N[C@@H](CCCNC(=N)N)C(=O)N[C@@H](Cc1c[nH]c2ccccc12)C(=O)N[C@@H](CCCNC(=N)N)C(N)=O (H-[Dmt][dR][X1]RY[Dmt]RWR-NH2)
Activity (Mus musculus [13]): inactive | ED50 (Mus musculus [14]): 0.0009 nmol | ED50 (Mus musculus [15]): 0.005 nmol | Activity (Mus musculus [16]): Active | Activity (Mus musculus [4]): Non-toxic | Activity (Mus musculus [17]): inactive

Cc1cc(O)cc(C)c1C[C@H](N)C(=O)N[C@H](CCCNC(=N)N)C(=O)N[C@H]1Cc2ccccc2CN(CCC(=O)N[C@@H](CCCNC(=N)N)C(=O)N[C@@H](Cc2ccc(O)cc2)C(=O)N[C@@H](Cc2ccc(F)cc2)C(=O)N[C@@H](CCCNC(=N)N)C(=O)N[C@@H](Cc2c[nH]c3ccccc23)C(=O)N[C@@H](CCCNC(=N)N)C(N)=O)C1=O (H-[Dmt][dR][X1]RY[Phe(4-F)]RWR-NH2)
Activity (Mus musculus [18]): Toxic | Activity (Mus musculus [13]): inactive | Activity (Mus musculus [16]): Active | Activity (Mus musculus [17]): inactive

CN1CC[C@]23c4c5ccc(O)c4O[C@H]2[C@@H](O)C=C[C@H]3[C@H]1C5 [MORPHINE]
Activity (Mus musculus [19]): Dose-dependent effect | MPE (Mus musculus [20]): 50% | Activity (Mus musculus [21]): Active | MPE (Mus musculus [22]): 36.5% | ED50 (Mus musculus [14]): 7 nmol | ED50 (Mus musculus [15]): 7.46 nmol | MPE (Mus musculus [23]): 63.8% | MPE (Mus musculus [24]): 30.15% | MPE (Mus musculus [25]): 50% | MPE (Mus musculus [26]): 100% | Activity (Mus musculus [27]): inactive
